Screens deposited in PubChem by Sanford-Burnham Center for Chemical Genomics.
NadD block: inhibitors of Staphylococcus aureus NadD; purified NadD enzyme, colorimetric absorbance read-out; inhibition, % at 20 µM; 0.78% of 360,000 active; AID 602399; in the data active = inhibition above about 26%
STEP block: inhibitors of human striatal-enriched phosphatase STEP | recombinant STEP, OMFP fluorogenic substrate, fluorescence | AID 588621 | inhibition, % at 20 µM | 0.25% of 360,000 active;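 active = inhibition at 20 µM, scaled per plate between control wells, above about 37%, limit read from the data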
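Assay system: isolated STEP enzyme / Timing: 20 min at room temperature, dark / Doses: 20 µM, 1% DMSO / Technique: fluorescence intensity, excitation 480 nm, emission 540 nm / Reagent: fluorogenic phosphatase substrate OMFP at 25 µM final / Measure: percent inhibition scaled to no-enzyme and uninhibited-enzyme controls, plate-pattern corrected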
DNMT1 inh: inhibitors of human DNMT1; AID 588458; 0.83% of 360,000 active; P26358; inhibition (reported as % activation of signal), % at 10 µM; DNMT1 molecular beacon, Hinp1I cleavage, fluorescence; in the data active = inhibition above about 50%
Scp1 inh: Scp-1 (human) phosphatase inhibition. AID 493091. Q9GZU7. 0.88% of 340,000 active. inhibition, % at 20 µM. Recombinant Scp1, phosphopeptide, malachite green phosphate absorbance;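 active = inhibition above about 50% at 20 µM, limit read from the data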
Target sequence (Q9GZU7 76-261 limits assumed): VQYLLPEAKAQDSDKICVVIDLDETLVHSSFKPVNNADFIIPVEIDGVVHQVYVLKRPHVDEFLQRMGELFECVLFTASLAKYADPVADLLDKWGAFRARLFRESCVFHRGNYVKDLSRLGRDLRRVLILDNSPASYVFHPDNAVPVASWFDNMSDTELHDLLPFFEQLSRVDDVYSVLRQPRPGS
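assay system = SCP-1 phosphatase catalytic domain, residues 76-261 | buffer or medium = 50 mM Tris acetate pH 5.5, 0.005% Tween-20, 10 mM MgCl2 | incubation = enzyme reaction 45 min at room temperature, colour 5 min, stabilisation 30 min | signal = Phosphate-binding colour reagent, absorbance read at 630 nm | measure = % inhibition at 20 µM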
LMPTP inh: LMPTP (human) inhibition; recombinant LMPTP-A, OMFP fluorogenic substrate, fluorescence intensity; inhibition, % at 20 µM; 0.22% of 360,000 active; AID 651560;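 active = compounds that cut the enzyme signal by at least half of the control window in the single-dose screen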
Target sequence (P24666 whole entry, looked up): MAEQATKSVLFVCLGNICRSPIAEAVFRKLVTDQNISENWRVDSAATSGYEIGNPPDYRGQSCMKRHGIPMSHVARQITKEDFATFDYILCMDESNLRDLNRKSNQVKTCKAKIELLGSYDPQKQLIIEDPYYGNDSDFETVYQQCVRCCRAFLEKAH
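test system = LMPTP-A | amount = 0.625 nM LMPTP-A final | reagent = fluorogenic phosphatase substrate OMFP at 400 µM final | incubation = 50 min at room temperature | benchmarks = no-enzyme low control, uninhibited high control | medium = Bis-Tris pH 6.0, DTT, detergent | signal = fluorescence intensity of OMFP turnover product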
SUMO1 PPI mod: modulators of human SUMO1-mediated protein-protein interactions; 0.33% of 360,000 active; SUMO1 binding to a labelled peptide, TR-FRET, 1 h; inhibition, % at 20 µM; AID 602429; P63165; in the data active = inhibition above about 37%
Target sequence (P63165 whole entry, looked up): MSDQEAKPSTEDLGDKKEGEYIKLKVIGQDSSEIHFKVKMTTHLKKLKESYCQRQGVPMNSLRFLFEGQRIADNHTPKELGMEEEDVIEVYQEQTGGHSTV
DNMT1 interf DR: shows spectral interference in the DNMT1 beacon assay. IC50, µM. 200 tested, under 10 active. shares compounds with DNMT1 inh. molecular beacon fluorescence, spectral interference counter-screen. AID 602382; call rule not given here
DNMT1 inh conf: DNMT1 inhibition confirmation, single concentration. shares compounds with DNMT1 inh. DNMT1 molecular beacon HinP1I cleavage, fluorescence. inhibition, % at 10 µM. 8% of 2,300 active. AID 602385;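 active = average inhibition of at least 30% in the single-concentration confirmation test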
Beacon interf: shows spectral interference in the DNMT1 beacon assay. shares compounds with DNMT1 inh. DNMT1 molecular beacon spectral interference counterscreen, fluorescence 485/520. activation (fluorescence interference), % at 10 µM. 1% of 2,300 active;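 active = activation of at least 30% at 10 µM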;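 note: DNMT1 catalytic domain with a HinP1I cleavage step and a FAM/dabcyl DNA beacon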
Each line names hits and unclear results; the compound was inactive in the other large screens (follow-up assays come after a bar, where shown). A selection: hits, their analogues and other compounds. The true share with any hit is near 2.3%.

COc1ccc(Br)cc1/C=N/n1nnnc1N	DNMT1 inh 53.2 | DNMT1 inh conf inactive | Beacon interf inactive
COc1cc(C2C(C#N)=C(N)Oc3c2ccc2ccccc32)ccc1OCC(=O)Nc1ccccc1C (configuration not stated)	none
Nc1cc2c(cc1O)CCCC2	none
OC1CNc2c(ccc3ccccc23)C1 (configuration not stated)	none
C/C(=N\Nc1ccc(Cl)c(C(=O)O)c1)c1cccs1	none
CC(C)C(CCNC(=O)CC(Cc1ccccc1)c1ccco1)c1ccco1 (configuration not stated)	DNMT1 inh 60.9 | DNMT1 inh conf inactive | Beacon interf inactive
CCCn1c(/C=C/c2ccco2)nc2ccccc21	none
CCC(CCCO)CCC[C@H](C)CCC1OCCO1 (some centres not stated)	DNMT1 inh 58.8 | DNMT1 inh conf inactive | Beacon interf inactive
Cc1nc(C)c(C(=O)Nc2nc3c(C)cccc3s2)o1	DNMT1 inh 78.9 | DNMT1 inh conf inactive | Beacon interf inactive
CC(C)C(NC(=O)c1ccc2c(c1)OCO2)C(=O)N/N=C/c1cccs1 (configuration not stated)	DNMT1 inh 59.8 | DNMT1 inh conf inactive | Beacon interf inactive
O=[N+]([O-])c1cc(/C=N/Nc2nc(N3CCOCC3)nc(N3CCOCC3)n2)ccc1Cl	none
CCNc1nc2c(c(=O)n(C)c(=O)n2C)n1CCCc1ccccc1	none
CCOC(=O)c1c(NC(=O)c2cc(-c3ccc(Cl)s3)nc3ccccc23)sc(C(N)=O)c1C	DNMT1 inh 55.6 | DNMT1 inh conf inactive | Beacon interf inactive
COC(=O)c1ccc(CSc2nc3ccc(Cl)cc3[nH]2)o1	none (no result: NadD block, STEP block, DNMT1 inh, LMPTP inh, SUMO1 PPI mod)
CCCCn1c(N)c(-c2nc3ccccc3o2)c2c([N+](=O)[O-])nn(CC)c(=O)c21	DNMT1 inh 55.9 | DNMT1 inh conf inactive | Beacon interf inactive
Cc1cnc(CNC(=O)c2csc([C@H]3C[C@H](O)[C@@H](CO)O3)n2)cn1	none (no result: Scp1 inh)
CC1CCCCN1CCNC(=O)c1ccc2c(c1)N(Cc1cccc(Cl)c1)C(=O)c1ccccc1S2(=O)=O (configuration not stated)	DNMT1 inh 85.7 (no result: Scp1 inh) | DNMT1 inh conf inactive | Beacon interf inactive
O=C1NC(=S)N/C1=C/c1cccn1-c1ccc([N+](=O)[O-])cc1	DNMT1 inh 55.1 | DNMT1 inh conf inactive | Beacon interf inactive
Cc1cc(O)c(C(=O)/C=C/c2ccccc2O)c(=O)o1	none
O=C(COC(=O)C1CCC(=O)N1)Nc1ccc(Cl)cc1Cl (configuration not stated)	none
CCN(C(=O)COC(=O)c1nccnc1N)c1cccc2ccccc12	DNMT1 inh 61.1 | DNMT1 inh conf inactive | Beacon interf inactive
Cc1ccc(S(=O)(=O)c2c(N)n(NC(=O)c3ccccc3C)c3nc4ccccc4nc23)cc1	none
O=C(COC(=O)CCN1C(=O)C2CC=CCC2C1=O)Nc1ccc(Cl)cc1F (configuration not stated)	none
Cc1ccc(S(=O)(=O)c2c(N)n(CCCO)c3nc4ccccc4nc23)cc1	DNMT1 inh 69.8, SUMO1 PPI mod 44.7 | DNMT1 inh conf inactive | Beacon interf inactive
O=C(Nc1ccc(Cc2ccc(NC(=O)Nc3cccnc3)cc2)cc1)Nc1cccnc1	DNMT1 inh 51.5 (no result: Scp1 inh) | DNMT1 inh conf inactive | Beacon interf inactive
C[n+]1cccc2cccc([O-])c21	DNMT1 inh 77.6, LMPTP inh 52.2, SUMO1 PPI mod 39.6 | DNMT1 inh conf inactive | Beacon interf inactive
